Laboratory results as given in ChEMBL document CHEMBL1136772, “Thyroid receptor ligands. 1. Agonist ligands selective for the thyroid receptor beta1” (J Med Chem, 2003).

Columns and labels:
Type in all cases: functional
Rattus norvegicus [1] = organism: Rattus norvegicus; experiment: Ratio of ED15HR to that of ED50chol was determined
Outline: (§1)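 Cholesterol-fed male Sprague-Dawley rats (1.5% cholesterol, 0.5% cholic acid, 2 weeks) dosed s.c. once daily for 7 days, vehicle 10% m-pyrol/5% ethanol/5% cremaphor/80% water, n = 6/dose, 1.54–9240 nmol/kg/day. Heart rate recorded by lead II ECG under 30 mg/kg pentobarbital. ED15 = dose raising heart rate 15% over vehicle; ratio taken against cholesterol ED50 (50% suppression from vehicle).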

Rattus norvegicus [2] = experiment: Effect upon subcutaneous administration on TSH suppression in rat was determined
Outline: (§2)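 Male Sprague-Dawley rats on chow with 1.5% cholesterol and 0.5% cholic acid for 2 weeks, then s.c. once daily for 7 days (vehicle 10% m-pyrol, 5% ethanol, 5% cremaphor, 80% water; n = 6/dose), doses 1.54–9240 nmol/kg/day. Plasma TSH measured by rat RIA and cholesterol by clinical analyzer in aortic blood after pentobarbital. ED50 = dose giving 50% suppression from vehicle, in nmol/kg/day.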

Rattus norvegicus [3] = experiment: Effect upon subcutaneous administration on the heart rate in rat was determined; outline: as §1
Rattus norvegicus [4] = experiment: Effect upon subcutaneous administration on cholesterol in rat was determined; outline: as §2
Rattus norvegicus [5] = organism: Rattus norvegicus; experiment: Ratio of ED50TSH to that of ED50chol was determined; outline: as §2

Structure (SMILES)	HR/chol (Rattus norvegicus [1])	ED50 (Rattus norvegicus [2]) [nM/day/kg]	ED15 (Rattus norvegicus [3]) [nM/day/kg]	ED50 (Rattus norvegicus [4]) [nM/day/kg]	TSH/chol (Rattus norvegicus [5])
CC(C)c1cc(Oc2c(Br)cc(CC(=O)O)cc2Br)ccc1O	9.7	<46.2	926	95.4	<0.5
CC(C)c1cc(Oc2c(Cl)cc(CC(=O)O)cc2Cl)ccc1O	13.1	38	1077	82	0.4
N[C@H](Cc1cc(I)c(Oc2ccc(O)c(I)c2)c(I)c1)C(=O)O [DETROTHYRONINE]	0.7	7	14	20	0.3
